A short description of series [1]: Biodistribution of 67Ga complexes in naive mice. The note with it: naive female CBJ mice (n = 3), intravenous, 0.8–1.2 MBq, 1 h p.i. The series is classed as in vivo. The method, boiled down: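 Naive female CBJ mice (8–10 weeks) received 0.8–1.2 MBq of 67Ga complex via tail-vein catheter. The complex was formed from 67GaCl3 (derived from 67Ga-citrate) and ligand in HEPES at pH 7.4, with labelling checked by radio-HPLC. A 67Ga-citrate group was also dosed. At 1 h p.i. mice were killed, organs harvested and gamma-counted (% ID/g), and urine metabolites analysed by radio-HPLC.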

For another series, the system named is E. coli AN193. As to the kind of experiment: MIC assay in E. coli AN193. The series is classed as cell-based, Escherichia coli. To be noted: E. coli AN193 carrying a mutation of the FhuA gene; compared with wt E. coli K12.
In series [2] the test system is E. coli K12. As to the kind of experiment: MIC assay in E. coli K12 in iron-deficient. It counts as cell-based. The note with it: Escherichia coli, K12, 18 h, read-out: MIC90 (+DP).
Series [3] deals with E. coli K12. As to the kind of experiment: Challenge MIC assay in E. coli with 100-fold excess Fe-siderophore. To be noted: for MIC90: Escherichia coli, K12, 18 h, read-out: MIC90 (+DP, +100× Fe siderophore). The series is classed as cell-based, Escherichia coli.
For a further series, the system named is S. aureus RN4220. As to the kind of experiment: Growth inhibition. The series is classed as cell-based, Staphylococcus aureus. To be noted: for MIC90: Staphylococcus aureus, RN4220, 18 h, read-out: MIC90 S. aureus RN4220.
In the next series the test system is P. aeruginosa PA01. As to the kind of experiment: Growth inhibition. The note with it: for MIC90: Pseudomonas aeruginosa, PA01, 18 h, read-out: MIC90 P. aeruginosa PA01. The series is classed as cell-based, Pseudomonas aeruginosa. In short, it runs like this: (§1)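 Broth microdilution in cation-adjusted Mueller–Hinton II broth made iron-deficient with 2,2′-bipyridine. Test compound stock was 0.3 mM in sterile water, with concentration verified by ICP-OES/UV–vis. Serial dilutions gave a final range of 0.3 × 10−4 to 1.56 × 10−12 M, with diluted inoculum added. Ciprofloxacin served as comparator. Incubation was 18 h at 37 °C with absorbance read. MIC was the lowest concentration giving ≥90% growth inhibition relative to negative-control wells.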

Another series relates to K. pneumoniae CRE-11. As to the kind of experiment: Growth inhibition. To be noted: for MIC90: Klebsiella pneumoniae, CRE11, 18 h, read-out: MIC90 K. pneumoniae CRE-11. The series is classed as cell-based, Klebsiella pneumoniae. In short, it runs like this:
as §1

For series [4] the following is noted: cited from earlier work.

The values that follow come from publication PMC6943944 (Journal of medicinal chemistry, 2019).

In brackets after ≈: the same amount, converted by molar mass.

`O=C([O-])CC(O)(CC(=O)[O-])C(=O)[O-].[67Ga+3]` [^67Ga-citrate]: the “clearance route from biodistribution (in words)” value in series [1] is recorded as “predominantly renal clearance”.

For the compound `CC(=O)N(O)CCCCCNC(=O)CCC(=O)N(O)CCCCCNC(=O)CCC(=O)N(O)CCCCCNC(=O)CCC(=O)N1CCN(c2cc3c(cc2F)c(=O)c(C(=O)O)cn3C2CC2)CC1` [apo D1, 7-{4-[4-(5-{N-4-[5-(N-4-{5-[N-Acetyl-(hydroxyamino)]pentylamino}−4-oxobutyry(hydroxyamino))pentyl-amino]-4-oxobutyryl(hydroxyamino)}pentylamino)-4-oxobutyryl]-1-piperazinyl}−1-cyclopropyl-6-fluoro-4-oxo-1H-quinoline-3-carboxylic Acid], in the series with E. coli AN193, the “growth inhibitory activity in E. coli AN193 (in words)” value is “retain comparable MIC values”.

For `CC(=O)N(O)CCCC(N)C(=O)NC(CCCN(O)C(C)=O)C(=O)NC(CCCN(O)C(C)=O)C(=O)NCCC(=O)N1CCN(c2cc3c(cc2F)c(=O)c(C(=O)O)cn3C2CC2)CC1` (centres unmarked) [apo D2, 7-[4-(3-{5-[N-Acetyl(hydroxyamino)]-2-{5-[N-acetyl(hydroxyamino)]-2-{5-[N-acetyl(hydroxyamino)]-2-aminovalerylamino}-valerylamino}valerylamino}propionyl)-1-piperazinyl]-1-cyclopropyl-6-fluoro-4-oxo-1H-quinoline-3-carboxylic Acid], the MIC90 in the series with E. coli K12 [2] was 0.23 µM (≈ 0.211 µg/mL); in the series on E. coli K12 [3] it was over 100 µM; with S. aureus RN4220 it was 15 µM (≈ 13.8 µg/mL); with P. aeruginosa PA01 it was 7.5 µM (≈ 6.89 µg/mL); in the series with K. pneumoniae CRE-11 it was over 100 µM. Moreover, in the series on E. coli AN193, the “growth inhibitory activity in E. coli AN193 (in words)” value is reported as “completely muted”.

For `O=C(O)c1cn(C2CC2)c2cc(N3CCNCC3)c(F)cc2c1=O` [ciprofloxacin], the MIC90 with E. coli K12 [2] came out at 0.2 µM (≈ 0.0663 µg/mL); in the series with E. coli K12 [3], 0.23 µM (≈ 0.0762 µg/mL); in the series on S. aureus RN4220, 1.9 µM (≈ 0.63 µg/mL); in the series on P. aeruginosa PA01, 0.94 µM (≈ 0.311 µg/mL); with K. pneumoniae CRE-11, 3.12 µM (≈ 1.03 µg/mL). Moreover, the “impact of 100× Fe–DFO or 100× Fe–LDFC on potency (in words)” value in the series on E. coli K12 [3] (E. coli, challenge MIC assay) is on record as “no impact”.

For `CC(=O)N(O)CCCCCNC(=O)CCC(=O)N(O)CCCCCNC(=O)CCC(=O)N(O)CCCCCN` [desferrioxamine (DFO), desferrioxamine], in series [4], the “log Ka of the gallium complex” value was 28.65.

For the compound albomycin [Fe-D3 (albomycin)], in the series on E. coli AN193, the “growth inhibitory activity in E. coli AN193 (in words)” value is reported as “completely muted”. In addition, the “MIC90 S. aureus RN4220” value with S. aureus RN4220 (wild-type S. aureus RN4220, iron-limiting conditions, 37 °C, 18 h) was 0.94 µM. Moreover, the “MIC90 P. aeruginosa PA01” value against P. aeruginosa PA01 (wild-type P. aeruginosa PA01, iron-limiting conditions, 37 °C, 18 h) was over 30 µM. For the same compound, the “MIC90 K. pneumoniae CRE-11” value in the series with K. pneumoniae CRE-11 (carbapenem resistant K. pneumoniae CRE-11, iron-limiting conditions, 37 °C, 18 h) turned out to be 0.00023 μM. For the same compound, the “growth inhibitory activity in K. pneumoniae (in words)” value in the series with K. pneumoniae CRE-11 (carbapenem resistant K. pneumoniae, iron-limiting conditions) is reported as “exceptional potency”.

For orientation: MIC90 means an inhibitory concentration at the 90% level, which refers to growth in some studies and to a panel of isolates in others.
